Results pooled from the literature.
Each line is one published result; the experiments were not run side by side.
Target: Phosphorylase b kinase gamma catalytic chain, skeletal muscle/heart isoform (PHKG1, Homo sapiens, UniProt Q16816)
Concentration: 1 µM

Structure (SMILES) | effect on | method | remaining binding [%]
CN(c1nccc(-c2cnn3ncccc23)n1)C1CC1 | binding | – | 100
O=C(NCc1ncc(C(F)(F)F)cc1Cl)c1ccc2c(c1)C1(CCS(=O)(=O)CC1)[C@@H](C1CC1)N2S(=O)(=O)c1ccc(F)cc1 | cell-free assay | competition with immobilised ligand | 100
C[C@H]1CCN(c2nccc(-c3cnn4ncccc34)n2)C1 | binding | – | 100
C=CC(=O)N1CCC(C(=O)NCC(=O)N2CCN(c3nc(-c4cnc(N)nc4C(F)F)nc(N4CCOCC4)n3)CC2)CC1 | binding | competition with immobilised ligand | 100
Cc1nc(N2CC[C@@H](O)C2)ncc1-c1cc(C(F)(F)F)cc2[nH]ncc12 | cell-free assay | competition with immobilised ligand | 81
O=C(c1ccc(Nc2nccc(-c3cc4ccccc4s3)n2)cc1)N1CCC(N2CCCC2)CC1 | binding | competition with immobilised ligand | 96
F[C@@H]1CCN(c2nccc(-c3cnn4ncccc34)n2)C1 | binding | – | 100
O=C(N[C@H]1CCCCC/C=C\C2C[C@@]2(C(=O)O)NC(=O)[C@@H]2C[C@@H](Oc3ccncc3)CN2C1=O)OC1CCCC1 (stereo partly shown) | binding | competition with immobilised ligand | 88
CCN1CCN(Cc2ccc(C(=O)Nc3ccc(C)c(Oc4ccc5c(c4)CC(=O)N5)c3)cc2C(F)(F)F)CC1 | binding | competition with immobilised ligand | 100
O=C(c1ccc(Nc2ncc(Cl)c(-c3ccc(Cl)s3)n2)cc1)N1CCC(N2CCCC2)CC1 | binding | competition with immobilised ligand | 85
CN(C)c1nccc(-c2cnn3ncccc23)n1 | binding | – | 100
COc1ccc2cc(OCC3(C(=O)O)CN(C(=O)c4ccc(F)cc4)C3)ccc2c1 | cell-free assay | competition with immobilised ligand | 100
Cc1cnn2ncc(-c3ccnc(N(C)C)n3)c2c1 | binding | – | 85
O=C(O)[C@H]1[C@H](Cn2nnc3ccccc3c2=O)CC[C@@H]1C(=O)c1ccc(OCCC2CCOCC2)cc1 | cell-free assay | competition with immobilised ligand | 74
COc1cnc(Nc2cccc(S(N)(=O)=O)c2)nc1N1CCN(c2ccccc2)C(=O)C1 | binding | competition with immobilised ligand | 100
CC1CCCN1c1nccc(-c2cnn3ncccc23)n1 (stereo not shown) | binding | – | 100
Cc1cnc(Nc2ccc(C(=O)N3CCC(N4CCCC4)CC3)cc2)nc1-c1cc2ccccc2s1 | binding | competition with immobilised ligand | 54
COc1cnc(Nc2cccc(S(N)(=O)=O)c2)nc1N1CCN(c2ccccc2)CC1 | binding | competition with immobilised ligand | 97
Cc1c(NC(=O)c2cc(C(N)=O)nc3cc(F)ccc23)c(C(F)(F)F)nn1Cc1ccc(C(C)(C)C)cc1 | cell-free assay | competition with immobilised ligand | 100
O=C(NCC1CCOCC1)c1n[nH]cc1NC(=O)c1c(F)cccc1F | binding | competition with immobilised ligand | 100
CN(C)c1nccc(-c2cnc3ncccn23)n1 | binding | – | 100
CC(=O)C1=C(C)N(c2cccc(C(F)(F)F)c2)C(=O)N[C@@H]1c1ccc(C#N)nc1 | cell-free assay | competition with immobilised ligand | 100
